An excerpt weighted towards active compounds, which were near 2.1% of everything screened.
PfGluPho inh = PfG6PD (Plasmodium falciparum) enzyme inhibition. inhibition, % at 20 µM. hit rate 0.78% among 350,000. PfGluPho enzyme, NADPH resazurin-diaphorase fluorescence;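 active means inhibition reaching at least a set limit at 20 µM in the primary screen, cut at about 59% in these data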;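 further: 0% = DMSO wells with substrate and 100% = DMSO wells lacking glucose-6-phosphate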
aDG glyco up = increases alpha dystroglycan glycosylation | hit rate 0.22% among 360,000 | AID 624168 | Pro5-aDG cells, alpha-DG glycosylation AlphaScreen (IIH6); 0% Pro5, 100% B10-LARGE cell signal | activation, % at 10 µM;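 active means activation of at least 8% versus controls, or a plate z-score of at least 8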;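 further: Pro5 are CHO cells carrying HIG-tagged alpha-DG that lacks glycosylation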
UCH37 inh = inhibitors of human deubiquitinating enzyme UCH37 | Q9Y5K5 | purified proteasome/UCH37, Ub-AMC cleavage fluorescence | inhibition, % (concentration not given with the values) | hit rate 0.33% among 330,000 | AID 588478;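 active means mean inhibition over replicate wells above about 20%, limit read from the data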;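 further: 0% = compound-free wells with enzyme and 100% = wells lacking proteasome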
Target sequence (Q9Y5K5 whole entry, looked up): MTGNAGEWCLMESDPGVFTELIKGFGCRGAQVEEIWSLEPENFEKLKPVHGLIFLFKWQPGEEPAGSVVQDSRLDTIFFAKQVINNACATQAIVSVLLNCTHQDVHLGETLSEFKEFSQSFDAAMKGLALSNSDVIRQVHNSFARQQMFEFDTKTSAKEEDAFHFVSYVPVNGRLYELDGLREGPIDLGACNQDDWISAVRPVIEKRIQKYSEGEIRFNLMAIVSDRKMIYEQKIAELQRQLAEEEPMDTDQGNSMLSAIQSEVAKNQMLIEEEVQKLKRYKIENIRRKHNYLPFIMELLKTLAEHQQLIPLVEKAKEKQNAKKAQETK
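Material: Human UCH37 enzyme supplied as purified proteasome complex | Schedule: 30 min preincubation with enzyme, 25 min cleavage at room temperature | Detection: AMC fluorescence 355/460 nm | Measure: % inhibition of Ub-AMC cleavage fluorescence | Controls: Wells without proteasome as full block, compound-free enzyme plus substrate as uninhibited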
HKDC1 inhibitor = HKDC1 (human) hexokinase inhibition; AID 493160; hit rate 0.16% among 340,000; recombinant HKDC1, G6PDH/diaphorase resazurin coupled fluorescence; Q2TB90; inhibition, % at 20 µM;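 active means inhibition above about 35% when tested at 20 µM, limit read from the data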;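 further: plate controls were DMSO wells with enzyme for no effect and DMSO wells lacking enzyme for full effect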
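Test system: recombinant HKDC1 (HK5) hexokinase enzyme, produced in-house / Doses: 20 µM test compound, 1% DMSO / Timing: 90 min, room temperature / Detection: G6PDH/diaphorase-coupled fluorescence, 1 mM NADP, 100 µM resazurin, 525/613 nm / Control set: DMSO wells with and without enzyme mix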
H9c2 protect = myocardial damage modulation in H9c2 cells. H9c2 cardiomyocytes, H2O2 injury protection, ATPLite, 2 h. protection from H2O2 cell death, % at 20 µM. hit rate 0.63% among 360,000;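 active means compounds giving at least 50% protection of heart cells from peroxide-induced death in the single-dose screen, raw or plate-pattern-corrected value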;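 further: 0% = DMSO wells with peroxide and 100% = DMSO wells without peroxide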
Beta2AR agonist = activates human beta-2 adrenergic receptor causing internalization. Am2.2-beta2AR cells, FAP receptor internalization, flow cytometry. response, % (test concentration not listed). hit rate 0.43% among 340,000. AID 504454;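 active means response above a set limit, near 3 SD of response in nonfluorescent compounds, cut at about 42% in these data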
Target sequence (P07550 whole entry, looked up): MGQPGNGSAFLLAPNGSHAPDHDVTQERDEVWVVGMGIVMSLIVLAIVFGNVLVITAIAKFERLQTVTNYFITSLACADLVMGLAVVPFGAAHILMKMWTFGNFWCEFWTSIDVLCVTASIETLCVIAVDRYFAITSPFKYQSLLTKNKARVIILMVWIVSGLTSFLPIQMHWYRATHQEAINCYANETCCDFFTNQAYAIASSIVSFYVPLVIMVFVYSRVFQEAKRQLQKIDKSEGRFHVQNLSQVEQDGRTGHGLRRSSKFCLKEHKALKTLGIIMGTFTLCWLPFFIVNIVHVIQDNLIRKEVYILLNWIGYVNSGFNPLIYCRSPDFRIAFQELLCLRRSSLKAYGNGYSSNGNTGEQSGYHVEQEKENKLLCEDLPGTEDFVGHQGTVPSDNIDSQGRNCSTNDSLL
HKDC1 act conf2 = HKDC1 (human) activation, single-dose confirmed | hit rate 14% among 740 | inhibition, % at 20 µM | shares compounds with HKDC1 inhibitor | recombinant HKDC1, G6PDH/diaphorase resazurin fluorescence; active compounds read low | AID 504708;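 active means inhibition at or below a set negative limit, negative inhibition meaning the enzyme was activated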
PfG6PD confirm = PfG6PD inhibition, single-dose confirmed | shares compounds with PfGluPho inh | hit rate 34% among 2,400 | inhibition, % at 20 µM | AID 504753 | recombinant PfGluPho, NADPH-diaphorase-resazurin fluorescence;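 active means inhibition of at least 50% at 20 µM in any single replicate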;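 further: 0% = DMSO with substrate and 100% = DMSO lacking glucose-6-phosphate substrate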
Diaphorase 10uM = diaphorase inhibition or oxidation at 10 uM NADPH; shares compounds with PfGluPho inh; diaphorase-coupled resazurin reduction, fluorescence, NADPH 10 uM; inhibition, % at 20 µM; hit rate 39% among 820;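 active means average inhibition reaching 50% or more with the compound at 20 µM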;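 further: resorufin red fluorescence formed as diaphorase reduces resazurin using NADPH; 0% = DMSO with enzyme and 100% = DMSO without enzyme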
Diaph ctr 30uM = diaphorase inhibition or oxidation at 30 uM NADPH. shares compounds with PfGluPho inh. Diaphorase/resazurin coupled assay, resorufin fluorescence. inhibition, % at 20 µM. hit rate 29% among 820. AID 504863;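 active means inhibition averaging 50% or more, tested at 20 µM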;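 further: 0% = DMSO with enzyme and 100% = DMSO wells lacking diaphorase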
* marks the source's active call; other numbers are inactive results; ! = not confirmed by another sample.

Results for FC(F)(F)c1ccccc1NC(=S)N1CCCC1 ?
PfGluPho inh: -7; aDG glyco up: 0; UCH37 inh: 1; HKDC1 inhibitor: 4; H9c2 protect: 0; Beta2AR agonist: 6

Results for N=C1N(c2ccccc2)C(=S)C(=Nc2ccccc2)N1c1ccccc1 ?
PfGluPho inh: 65*; aDG glyco up: 4; HKDC1 inhibitor: -77; H9c2 protect: -16; Beta2AR agonist: 3; HKDC1 act conf2: 4; PfG6PD confirm: 26

What do the screens show for `Cc1c(C(=O)Oc2ccc(-c3cnc4ccccc4n3)cc2)cccc1[N+](=O)[O-]`?
PfGluPho inh: 42; aDG glyco up: 0; UCH37 inh: 5; HKDC1 inhibitor: -89; H9c2 protect: 1; Beta2AR agonist: 4; HKDC1 act conf2: -27

How did Cc1ccc(NC(=O)c2cccnc2)c([N+](=O)[O-])c1 do in these assays?
PfGluPho inh: 7; aDG glyco up: 0; UCH37 inh: 2; HKDC1 inhibitor: -3; H9c2 protect: 10; Beta2AR agonist: -5

Results for CC(=NNc1cccc([N+](=O)[O-])c1)c1cc2ccccc2o1 ?
UCH37 inh: 5

What do the screens show for `COc1ccc(N=C2C(=S)N(c3ccc(OC)cc3)C(=NS(=O)(=O)c3ccccc3)N2c2ccccc2)cc1`?
PfGluPho inh: 84*; aDG glyco up: 0; HKDC1 inhibitor: -69; H9c2 protect: -17; Beta2AR agonist: 7; HKDC1 act conf2: -5; PfG6PD confirm: 68*; Diaphorase 10uM: -26; Diaph ctr 30uM: -16

Results for COc1ncnc2c1oc1nc(C(C)C)c3c(c12)CC(C)(C)OC3 ?
PfGluPho inh: 62*; aDG glyco up: 0; UCH37 inh: 0; HKDC1 inhibitor: 53*; H9c2 protect: 3; Beta2AR agonist: -21; HKDC1 act conf2: 43; PfG6PD confirm: 37

What do the screens show for `CCOc1ncnc2c1oc1nc(CC(C)C)c3c(c12)CC(C)(C)OC3`?
PfGluPho inh: 14; aDG glyco up: 0; UCH37 inh: -1; HKDC1 inhibitor: 5; H9c2 protect: -1; Beta2AR agonist: -18

Results for Cc1cc(C)c(S(=O)(=O)/N=C2/C=C(SCC(=O)O)C(=O)c3ccccc32)cc1C ?
PfGluPho inh: 106*; aDG glyco up: 12*; HKDC1 inhibitor: 51*; H9c2 protect: -21; Beta2AR agonist: 2; HKDC1 act conf2: 30; PfG6PD confirm: 95*; Diaphorase 10uM: 48; Diaph ctr 30uM: 36

What do the screens show for `Cc1cc2cc(CN(Cc3cccs3)S(=O)(=O)c3ccc4c(c3)OCCO4)c(=O)[nH]c2cc1C`?
PfGluPho inh: 5; aDG glyco up: 0; HKDC1 inhibitor: -47; H9c2 protect: 2; Beta2AR agonist: -1; HKDC1 act conf2: -16

Results for COc1ccccc1/C=N/NC(=O)c1ccccc1Cl ?
PfGluPho inh: 9; aDG glyco up: 0; HKDC1 inhibitor: -5; H9c2 protect: 0; Beta2AR agonist: 4

What do the screens show for `CCOC(=O)c1ccc(NC2=CC(=O)C(=O)c3ccccc32)cc1`?
PfGluPho inh: 46; aDG glyco up: -1; UCH37 inh: 5; HKDC1 inhibitor: 33; H9c2 protect: -31; Beta2AR agonist: 7; HKDC1 act conf2: 28

How did COC(=O)CCC(=O)Nc1sc(Cc2ccccc2)c(C)c1C(N)=O do in these assays?
PfGluPho inh: 75*; aDG glyco up: 1; UCH37 inh: 6; HKDC1 inhibitor: -44; H9c2 protect: -3; Beta2AR agonist: 0; HKDC1 act conf2: -23; PfG6PD confirm: 63*; Diaphorase 10uM: 27; Diaph ctr 30uM: -2

What do the screens show for `COc1cc(/C=C2\SC(c3ccc(C)cc3)=NC2=O)cc(OC)c1O`?
PfGluPho inh: 75*; aDG glyco up: 0; UCH37 inh: 7; HKDC1 inhibitor: 48*; H9c2 protect: 4; Beta2AR agonist: -5; HKDC1 act conf2: 32; PfG6PD confirm: 53*; Diaphorase 10uM: 7; Diaph ctr 30uM: 13

What do the screens show for `O=[N+]([O-])c1ccc(N/N=C/c2ccc(O)c(O)c2O)c(S(=O)(=O)N2CCOCC2)c1`?
PfGluPho inh: 66*; aDG glyco up: 0; HKDC1 inhibitor: 38*; H9c2 protect: 22; Beta2AR agonist: -4; HKDC1 act conf2: 9; PfG6PD confirm: 62*; Diaphorase 10uM: 30; Diaph ctr 30uM: 28

How did NC(=O)c1ccc(N=Cc2c(O)ccc3ccccc23)cc1 do in these assays?
PfGluPho inh: 23; aDG glyco up: 0; HKDC1 inhibitor: 34; H9c2 protect: 15; Beta2AR agonist: 0

How did COc1cc(N=c2ssnc2Cl)c(OC)cc1Cl do in these assays?
PfGluPho inh: 105*!; aDG glyco up: 0; UCH37 inh: 7; HKDC1 inhibitor: -46; H9c2 protect: 0; Beta2AR agonist: -6; HKDC1 act conf2: -57*; PfG6PD confirm: 64*; Diaphorase 10uM: -15; Diaph ctr 30uM: -18

What do the screens show for `CCOc1ccc2nc3cc(NCc4ccc(OC)cc4)ccc3c(N)c2c1`?
PfGluPho inh: 67*; aDG glyco up: 0; UCH37 inh: -63; HKDC1 inhibitor: 36*; H9c2 protect: -22; Beta2AR agonist: -186; HKDC1 act conf2: -4; PfG6PD confirm: 30

How did COc1cccc(OCc2cc(C=Nn3cncn3)ccc2OC)c1 do in these assays?
UCH37 inh: 0

Results for NC1=C(Br)C(=O)c2ncccc2C1=O ?
PfGluPho inh: 108*; aDG glyco up: 1; HKDC1 inhibitor: 38*; H9c2 protect: -18; Beta2AR agonist: 5; HKDC1 act conf2: 51; PfG6PD confirm: 86*; Diaphorase 10uM: 78*; Diaph ctr 30uM: 74*

Results for CCC(C)C(N)C1=NC(C(=O)N[C@@H](CC(C)C)C(=O)N[C@H](CCC(=O)[O-])C(=O)N[C@H](C(=O)N[C@H]2CCCCNC(=O)[C@H](CC(N)=O)NC(=O)[C@@H](CC(=O)[O-])NC(=O)[C@H](Cc3cnc[nH]3)NC(=O)[C@@H](Cc3ccccc3)NC(=O)[C@H]([C@@H](C)CC)NC(=O)[C@@H](CCCN)NC2=O)[C@@H](C)CC)CS1.[Zn+2] (stereo partly drawn) ?
PfGluPho inh: 64*; aDG glyco up: 0; HKDC1 inhibitor: 92*; H9c2 protect: 12; Beta2AR agonist: -1; HKDC1 act conf2: 75; PfG6PD confirm: 26

Results for COc1ccc(NC(=O)c2cc3ccccc3cc2O)cc1 ?
PfGluPho inh: 70*; aDG glyco up: 0; UCH37 inh: 2; HKDC1 inhibitor: 38*; H9c2 protect: -4; Beta2AR agonist: 18; HKDC1 act conf2: -13; PfG6PD confirm: 28

How did Cc1nnc(SC(=O)N2c3ccccc3Sc3ccccc32)s1 do in these assays?
PfGluPho inh: -2; aDG glyco up: 0; UCH37 inh: 3; HKDC1 inhibitor: 33; H9c2 protect: -9; Beta2AR agonist: 9; HKDC1 act conf2: -11

Bioassay records deposited in PubChem BioAssay by several laboratories.
